Experimental data: ChEMBL document CHEMBL4002594, “Novel inhibitors of Plasmodium falciparum based on 2,5-disubstituted furans” (Eur J Med Chem, 2017)

Experiments:
Type in all cases: ADME, organism-based
[1] = Plasma concentration in Sprague-Dawley rat at 1 mg/kg, iv administered as 10 mins infusion measured at 16.17 hrs by LC-MS analysis
Procedure, shortened: (§1)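 Male Sprague Dawley rats were dosed IV (nominal 1 mg/kg; 0.9 mg/kg actual) or orally (nominal 20 mg/kg; 19 mg/kg actual). Plasma concentration–time profiles were determined, with n=2 rats per time point, and mean and range reported.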

[2] = Plasma concentration in Swiss outbred mouse at […], iv at 4 hrs by LC-MS analysis
[3] = Plasma concentration in Sprague-Dawley rat at 1 mg/kg, iv administered as 10 mins infusion measured at 1.17 hrs by LC-MS analysis; procedure, shortened: as §1
[4] = Plasma concentration in Sprague-Dawley rat at 20 mg/kg administered via oral gavage at 1 hr by LC-MS analysis; procedure, shortened: as §1
[5] = Plasma concentration in Swiss outbred mouse at […], iv at 0.008 hrs by LC-MS analysis
[6] = Plasma concentration in Swiss outbred mouse at […], iv at 0.5 hrs by LC-MS analysis
[7] = Plasma concentration in Swiss outbred mouse at 48 mg/kg administered via oral gavage at 4 hrs by LC-MS analysis
Procedure, shortened: (§2)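 Single oral administration of 48 mg/kg to male Swiss outbred mice. Plasma concentration-time profile reported as the mean and range of n=2 mice per time point.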

[8] = Plasma concentration in Sprague-Dawley rat at 1 mg/kg, iv administered as 10 mins infusion measured at 10.17 hrs by LC-MS analysis; procedure, shortened: as §1
[9] = (§3) Plasma concentration in Swiss outbred mouse at […], iv at […] by LC-MS analysis
[10] = Plasma concentration in Sprague-Dawley rat at 1 mg/kg, iv administered as 10 mins infusion measured at 24.17 hrs by LC-MS analysis; procedure, shortened: as §1
[11] = Plasma concentration in Swiss outbred mouse at […], iv at 1 hr by LC-MS analysis
[12] = Plasma concentration in Sprague-Dawley rat at 20 mg/kg administered via oral gavage at 0.5 hrs by LC-MS analysis; procedure, shortened: as §1
[13] = (§4) Plasma concentration in Sprague-Dawley rat at 20 mg/kg administered via oral gavage at […] by LC-MS analysis
[14] = Plasma concentration in Swiss outbred mouse at 48 mg/kg administered via oral gavage at 2 hrs by LC-MS analysis; procedure, shortened: as §2
[15] = Plasma concentration in Sprague-Dawley rat at 1 mg/kg, iv administered as 10 mins infusion measured at 5.17 hrs by LC-MS analysis; procedure, shortened: as §1
[16] = as §3; remark: listed apart in the source
[17] = Plasma concentration in Swiss outbred mouse at 48 mg/kg administered via oral gavage at […] by LC-MS analysis
[18] = Plasma concentration in Sprague-Dawley rat at 1 mg/kg, iv administered as 10 mins infusion measured at 0.5 hrs by LC-MS analysis; procedure, shortened: as §1
[19] = Plasma concentration in Swiss outbred mouse at 48 mg/kg administered via oral gavage at 1 hr by LC-MS analysis; procedure, shortened: as §2
[20] = Plasma concentration in Sprague-Dawley rat at 1 mg/kg, iv administered as 10 mins infusion measured at 2.67 hrs by LC-MS analysis; procedure, shortened: as §1
[21] = Plasma concentration in Swiss outbred mouse at […], iv at 7.5 hrs by LC-MS analysis
[22] = Plasma concentration in Swiss outbred mouse at […], iv at 24 hrs by LC-MS analysis
[23] = Plasma concentration in Swiss outbred mouse at […], iv at 0.08 hrs by LC-MS analysis
[24] = Plasma concentration in Swiss outbred mouse at […], iv at 2 hrs by LC-MS analysis
[25] = Plasma concentration in Swiss outbred mouse at 48 mg/kg administered via oral gavage at 10 hrs by LC-MS analysis; procedure, shortened: as §2
[26] = Plasma concentration in Swiss outbred mouse at 48 mg/kg administered via oral gavage at 7.5 hrs by LC-MS analysis; procedure, shortened: as §2
[27] = as §4; remark: listed apart in the source
[28] = (§5) Plasma concentration in Sprague-Dawley rat at 1 mg/kg, iv administered as 10 mins infusion measured at […] by LC-MS analysis
[29] = as §5; remark: listed apart in the source
[30] = Plasma concentration in Swiss outbred mouse at […], iv at 10 hrs by LC-MS analysis
[31] = Plasma concentration in Sprague-Dawley rat at 20 mg/kg administered via oral gavage at 5 hrs by LC-MS analysis; procedure, shortened: as §1
[32] = Plasma concentration in Swiss outbred mouse at […], iv at 0.033 hrs by LC-MS analysis
[33] = Plasma concentration in Sprague-Dawley rat at 20 mg/kg administered via oral gavage at 4 hrs by LC-MS analysis; procedure, shortened: as §1
[34] = Plasma concentration in Sprague-Dawley rat at 1 mg/kg, iv administered as 10 mins infusion measured at 0.08 hrs by LC-MS analysis; procedure, shortened: as §1
[35] = Plasma concentration in Swiss outbred mouse at 48 mg/kg administered via oral gavage at 24 hrs by LC-MS analysis; procedure, shortened: as §2
[36] = Plasma concentration in Swiss outbred mouse at 48 mg/kg administered via oral gavage at 0.5 hrs by LC-MS analysis; procedure, shortened: as §2

For `CN(C)CCCNc1ccc(-c2ccc(F)c(Cl)c2)o1`, the concentration at 16.17 h [1] was 0.025 µM, the concentration at 4 h [2] was 0.029 µM and the concentration at 1.17 h [3] was 0.029 µM. For the same compound, the concentration at 1 h [4] was 0.08 µM, the concentration at 0.008 h [5] was 0.841 µM and the concentration at 0.5 h [6] was 0.044 µM. The concentration at 4 h [7] was 0.132 µM, the concentration at 10.17 h [8] was 0.029 µM and the concentration at […] [9] was 0.054 µM. For the same compound, the concentration at 24.17 h [10] was 0.02 µM, the concentration at 1 h [11] was 0.043 µM and the concentration at 0.5 h [12] was 0.065 µM. For the same compound, the concentration at […] [13] was 0.05 µM, the concentration at 2 h [14] was 0.494 µM and the concentration at 5.17 h [15] was 0.035 µM. It also gave a concentration at […] [16] of 0.31 µM, a concentration at […] [17] of 0.171 µM and a concentration at 0.5 h [18] of 0.036 µM. The concentration at 1 h [19] was 0.693 µM, the concentration at 2.67 h [20] was 0.02 µM and the concentration at 7.5 h [21] was 0.031 µM. For the same compound, the concentration at 24 h [22] was 0.022 µM, the concentration at 0.08 h [23] was 0.08 µM and the concentration at 2 h [24] was 0.026 µM. The concentration at 10 h [25] was 0.192 µM, the concentration at 7.5 h [26] was 0.239 µM and the concentration at […] [27] was 0.0455 µM. It also gave a concentration at […] [28] of 0.255 µM, a concentration at […] [29] of 0.071 µM and a concentration at 10 h [30] of 0.023 µM. It also gave a concentration at 5 h [31] of 0.027 µM, a concentration at 0.033 h [32] of 0.149 µM and a concentration at 4 h [33] of 0.028 µM. The concentration at 0.08 h [34] was 0.334 µM, the concentration at 24 h [35] was 0.208 µM and the concentration at 0.5 h [36] was 0.812 µM.
